# Measured values published in ChEMBL document CHEMBL2021854, “2-Aminopyrimidine based 4-aminoquinoline anti-plasmodial agents. Synthesis, biological activity, structure-activity relationship and mode of action studies” (Eur J Med Chem, 2012).
# Test system: Vaccinia virus
# Assay: Antiviral activity against Vaccinia virus infected in HEL cells assessed as inhibition of virus-induced cytopathogenicity after 4 days
# Assay type: functional, organism-based
# Conditions: Orthopoxvirus vaccinia, 96 h
# How it was run: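 Confluent HEL or HeLa monolayers infected with 100 CCID50 of virus in the presence of varying compound concentrations.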
smiles,measurement,value
CCOC(=O)c1c(C)nc(NCCNc2ccnc3cc(Cl)ccc23)nc1-c1ccccc1,EC50,> 4 µM
CCOC(=O)c1c(C)nc(NCCCCNc2ccnc3cc(Cl)ccc23)nc1-c1ccccc1,EC50,> 100 µM
Cc1nc(NCCNc2ccnc3cc(Cl)ccc23)nc(-c2ccccc2[N+](=O)[O-])c1C(=O)OC(C)C,EC50,> 20 µM
CCOC(=O)c1c(C)nc(NCCCNc2ccnc3cc(Cl)ccc23)nc1C,EC50,> 100 µM
Nc1nc2c(ncn2COCCO)c(=O)[nH]1 [ACYCLOVIR],EC50,> 250 µM
Cc1nc(NCCCNc2ccnc3cc(Cl)ccc23)nc(-c2cccc([N+](=O)[O-])c2)c1C(=O)OC(C)C,EC50,> 4 µM
Nc1nc(O)c2ncn(COC(CO)CO)c2n1 [GANCICLOVIR],EC50,> 100 µM
CCOC(=O)c1c(C)nc(NCCCCNc2ccnc3cc(Cl)ccc23)nc1C,EC50,> 100 µM
Cc1nc(NCCCCNc2ccnc3cc(Cl)ccc23)nc(-c2ccccc2[N+](=O)[O-])c1C(=O)OC(C)C,EC50,> 4 µM
CCOC(=O)c1c(C)nc(NCCCNc2ccnc3cc(Cl)ccc23)nc1-c1ccccc1,EC50,> 100 µM
